Measured values as given in ChEMBL document CHEMBL1126974, “The effect of NMeTyr5 substitution in luteinizing hormone-releasing hormone antagonists” (J Med Chem, 1993).
In brackets after ≈: the same amount, converted by molar mass. Non-standard residues stand in square brackets, D forms with d. Residues, ends and D or L forms follow the SMILES beside them. *: point of attachment. dNva(5-oxo-5-(4-MeOPh)) = COc1ccc(C(=O)CC[C@@H](N)C(=O)O)cc1; dPhe(4-Cl) = N[C@H](Cc1ccc(Cl)cc1)C(=O)O; d2Nal = N[C@H](Cc1ccc2ccccc2c1)C(=O)O; Lys(iPr) = CC(C)NCCCC[C@H](N)C(=O)O; NMeY = CN[C@@H](Cc1ccc(O)cc1)C(=O)O; dBta = N[C@H](Cc1csc2ccccc12)C(=O)O; dCit = NC(=O)NCCC[C@@H](N)C(=O)O; d3Pal = N[C@H](Cc1cccnc1)C(=O)O; Nicotinoyl = O=C(c1cccnc1)*

Legend:
[1] = biological target: T1, Gonadotropin-releasing hormone receptor (Rattus norvegicus, UniProt P30969); assay: The negative logarithm of the concentration of antagonist that inhibits 50% of the binding of 125 I-labeled leuprolide to the rat pituitary LHRH receptor
T1 sequence (P30969 whole entry): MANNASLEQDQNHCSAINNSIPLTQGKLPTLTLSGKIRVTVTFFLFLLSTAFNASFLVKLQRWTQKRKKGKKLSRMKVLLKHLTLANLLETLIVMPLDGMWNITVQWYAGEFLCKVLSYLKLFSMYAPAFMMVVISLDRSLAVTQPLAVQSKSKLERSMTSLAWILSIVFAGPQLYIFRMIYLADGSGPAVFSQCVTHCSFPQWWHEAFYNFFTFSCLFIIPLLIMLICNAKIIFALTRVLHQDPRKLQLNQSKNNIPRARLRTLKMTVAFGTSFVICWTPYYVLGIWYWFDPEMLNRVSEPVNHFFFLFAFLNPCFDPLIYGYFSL
Summary of the method: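 Competition binding to rat pituitary LHRH receptor with 125I-labeled leuprolide as radioligand; compounds dissolved in 10 mmol Tris buffer pH 7.4. Concentration inhibiting 50% of tracer binding determined and expressed as its negative logarithm (pKi). TFA salts unless indicated.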

[2] = species: Rattus norvegicus; assay: The negative logarithm of the concentration of the antagonist that requires 2-fold higher concentration of the agonist to release LH from cultured rat pituitary cells; assay type: functional, cell-based; settings: Pituitary gland cell, read-out: pA2 (converted)
Summary of the method: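 Cultured rat pituitary cells stimulated with LHRH agonist in presence of antagonist dissolved in 10 mmol Tris buffer pH 7.4; LH release measured. pA2 taken as negative log of antagonist concentration requiring 2-fold higher agonist concentration for LH release.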

[3] = Solubility was determined in 5% dextrose, pH 4.5; assay type: physicochemical
Summary of the method: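 Solubility measured in 5% dextrose at pH 4.5, reported in mg/mL; some peptides measured as TFA salts, others as acetate salts.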

[4] = species: Rattus norvegicus; assay: Effective dose of the antagonist that gives 50% of the maximal release of histamine from rat peritoneal mast cells; assay type: functional; settings: read-out: ED50 (the source's name)
Summary of the method: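 Mast cells from rat peritoneum; compounds dissolved in 5.6 mM glucose, 0.1% BSA in Dulbecco phosphate-buffered saline pH 7.4. Released histamine quantified by RIA kit; value is dose giving 50% of maximal histamine release, in µg/mL. Tested as TFA salts unless indicated.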

Compound	Ki [1] [nM]	solubility [3] [µg/mL]	EC50 [4] [µg/mL]	Kb [2] [nM]
CC(=O)N[C@H](Cc1ccc(Cl)cc1)C(=O)N[C@H](Cc1ccc(Cl)cc1)C(=O)N[C@H](Cc1csc2ccccc12)C(=O)N[C@@H](CO)C(=O)N[C@@H](Cc1ccc(O)cc1)C(=O)N[C@H](CCCCN)C(=O)N[C@@H](CC(C)C)C(=O)N[C@@H](CCCN=C(N)N)C(=O)N1CCC[C@H]1C(=O)N[C@H](C)C(N)=O [listing 1 of 2 here]	0.0331	< 100	–	0.00646
CC(=O)N[C@H](Cc1ccc(Cl)cc1)C(=O)N[C@H](Cc1ccc(Cl)cc1)C(=O)N[C@H](Cc1csc2ccccc12)C(=O)N[C@@H](CO)C(=O)N(C)[C@@H](Cc1ccc(O)cc1)C(=O)N[C@H](CCCCN)C(=O)N[C@@H](CC(C)C)C(=O)N[C@@H](CCCN=C(N)N)C(=O)N1CCC[C@H]1C(=O)N[C@H](C)C(N)=O (Ac-[dPhe(4-Cl)][dPhe(4-Cl)][dBta]S[NMeY][dK]LRP[dA]-NH2) [listing 1 of 2 here]	–	–	< 0.5	–
COc1ccc(C(=O)CC[C@@H](NC(=O)[C@H](CCCN=C(N)N)NC(=O)[C@H](CO)NC(=O)[C@@H](Cc2cccnc2)NC(=O)[C@@H](Cc2ccc(Cl)cc2)NC(=O)[C@@H](Cc2ccc3ccccc3c2)NC(C)=O)C(=O)N[C@@H](CC(C)C)C(=O)N[C@@H](CCCN=C(N)N)C(=O)N2CCC[C@H]2C(=O)N[C@H](C)C(N)=O)cc1 (Ac-[d2Nal][dPhe(4-Cl)][d3Pal]SR[dNva(5-oxo-5-(4-MeOPh))]LRP[dA]-NH2) [listing 1 of 2 here]	–	–	1.11 (≈ 0.747 µM)	–
CC(=O)N[C@H](Cc1ccc2ccccc2c1)C(=O)N[C@H](Cc1ccc(Cl)cc1)C(=O)N[C@H](Cc1cccnc1)C(=O)N[C@@H](CO)C(=O)N[C@@H](Cc1ccc(O)cc1)C(=O)N[C@H](CCCNC(N)=O)C(=O)N[C@@H](CC(C)C)C(=O)N[C@@H](CCCN=C(N)N)C(=O)N1CCC[C@H]1C(=O)N[C@H](C)C(N)=O (Ac-[d2Nal][dPhe(4-Cl)][d3Pal]SY[dCit]LRP[dA]-NH2) [listing 1 of 2 here]	–	–	–	0.0355
CC(=O)N[C@H](Cc1ccc(Cl)cc1)C(=O)N[C@H](Cc1ccc(Cl)cc1)C(=O)N[C@H](Cc1csc2ccccc12)C(=O)N[C@@H](CO)C(=O)N[C@@H](Cc1ccc(O)cc1)C(=O)N[C@H](CCCCN)C(=O)N[C@@H](CC(C)C)C(=O)N[C@@H](CCCN=C(N)N)C(=O)N1CCC[C@H]1C(=O)N[C@H](C)C(N)=O [listing 2 of 2 here]	–	–	0.62 (≈ 0.43 µM)	–
CC(=O)N[C@H](Cc1ccc2ccccc2c1)C(=O)N[C@H](Cc1ccc(Cl)cc1)C(=O)N[C@H](Cc1cccnc1)C(=O)N[C@@H](CO)C(=O)N(C)[C@@H](Cc1ccc(O)cc1)C(=O)N[C@H](CCCNC(N)=O)C(=O)N[C@@H](CC(C)C)C(=O)N[C@@H](CCCN=C(N)N)C(=O)N1CCC[C@H]1C(=O)N[C@H](C)C(N)=O [listing 1 of 2 here]	–	–	1.65 (≈ 1.14 µM)	–
CC(=O)N[C@H](Cc1ccc(Cl)cc1)C(=O)N[C@H](Cc1ccc(Cl)cc1)C(=O)N[C@H](Cc1csc2ccccc12)C(=O)N[C@@H](CO)C(=O)N(C)[C@@H](Cc1ccc(O)cc1)C(=O)N[C@H](CCCCN)C(=O)N[C@@H](CC(C)C)C(=O)N[C@@H](CCCN=C(N)N)C(=O)N1CCC[C@H]1C(=O)N[C@H](C)C(N)=O (Ac-[dPhe(4-Cl)][dPhe(4-Cl)][dBta]S[NMeY][dK]LRP[dA]-NH2) [listing 2 of 2 here]	0.0234	> 25000	–	0.00501
COc1ccc(C(=O)CC[C@@H](NC(=O)[C@H](CCCN=C(N)N)NC(=O)[C@H](CO)NC(=O)[C@@H](Cc2cccnc2)NC(=O)[C@@H](Cc2ccc(Cl)cc2)NC(=O)[C@@H](Cc2ccc3ccccc3c2)NC(C)=O)C(=O)N[C@@H](CC(C)C)C(=O)N[C@@H](CCCN=C(N)N)C(=O)N2CCC[C@H]2C(=O)N[C@H](C)C(N)=O)cc1 (Ac-[d2Nal][dPhe(4-Cl)][d3Pal]SR[dNva(5-oxo-5-(4-MeOPh))]LRP[dA]-NH2) [listing 2 of 2 here]	0.0525	–	–	0.00871
CC(=O)N[C@H](Cc1ccc2ccccc2c1)C(=O)N[C@H](Cc1ccc(Cl)cc1)C(=O)N[C@H](Cc1cccnc1)C(=O)N[C@@H](CO)C(=O)N[C@@H](Cc1ccc(O)cc1)C(=O)N[C@H](CCCNC(N)=O)C(=O)N[C@@H](CC(C)C)C(=O)N[C@@H](CCCN=C(N)N)C(=O)N1CCC[C@H]1C(=O)N[C@H](C)C(N)=O (Ac-[d2Nal][dPhe(4-Cl)][d3Pal]SY[dCit]LRP[dA]-NH2) [listing 2 of 2 here]	–	–	1.11 (≈ 0.776 µM)	–
CC(=O)N[C@H](Cc1ccc2ccccc2c1)C(=O)N[C@H](Cc1ccc(Cl)cc1)C(=O)N[C@H](Cc1cccnc1)C(=O)N[C@@H](CO)C(=O)N(C)[C@@H](Cc1ccc(O)cc1)C(=O)N[C@H](CCCNC(N)=O)C(=O)N[C@@H](CC(C)C)C(=O)N[C@@H](CCCN=C(N)N)C(=O)N1CCC[C@H]1C(=O)N[C@H](C)C(N)=O [listing 2 of 2 here]	0.0135	12000 (≈ 8300 µM)	–	0.0158

The next lines start with results.

Ki [1] [nM]	solubility [3] [µg/mL]	EC50 [4] [µg/mL]	Compound	Kb [2] [nM]
–	–	10 (≈ 6.51 µM)	CC(=O)N[C@H](Cc1ccc2ccccc2c1)C(=O)N[C@H](Cc1ccc(Cl)cc1)C(=O)N[C@H](Cc1cccnc1)C(=O)N[C@@H](CO)C(=O)N(C)[C@@H](Cc1ccc(O)cc1)C(=O)N[C@H](CCCCNC(=O)c1cccnc1)C(=O)N[C@@H](CC(C)C)C(=O)N[C@@H](CCCCNC(C)C)C(=O)N1CCC[C@H]1C(=O)N[C@H](C)C(N)=O (Ac-[d2Nal][dPhe(4-Cl)][d3Pal]S[NMeY][dK](Nicotinoyl)L[Lys(iPr)]P[dA]-NH2) [listing 1 of 2 here]	–
–	–	261 (≈ 164 µM)	CC(=O)N[C@H](Cc1ccc2ccccc2c1)C(=O)N[C@H](Cc1ccc(Cl)cc1)C(=O)N[C@H](Cc1cccnc1)C(=O)N[C@@H](CO)C(=O)N[C@@H](CCCCNC(=O)c1cccnc1)C(=O)N[C@H](CCCCNC(=O)c1cccnc1)C(=O)N[C@@H](CC(C)C)C(=O)N[C@@H](CCCCNC(C)C)C(=O)N1CCC[C@H]1C(=O)N[C@H](C)C(N)=O (Ac-[d2Nal][dPhe(4-Cl)][d3Pal]SK(Nicotinoyl)[dK](Nicotinoyl)L[Lys(iPr)]P[dA]-NH2) [listing 1 of 2 here]	–
0.117	< 1000	–	CC(=O)N[C@H](Cc1ccc2ccccc2c1)C(=O)N[C@H](Cc1ccc(Cl)cc1)C(=O)N[C@H](Cc1cccnc1)C(=O)N[C@@H](CO)C(=O)N[C@@H](Cc1ccc(O)cc1)C(=O)N[C@H](CCCNC(N)=O)C(=O)N[C@@H](CC(C)C)C(=O)N[C@@H](CCCNC(=N)N)C(=O)N1CCC[C@H]1C(=O)N[C@H](C)C(N)=O (Ac-[d2Nal][dPhe(4-Cl)][d3Pal]SY[dCit]LRP[dA]-NH2)	–
–	> 20000	–	CC(=O)N[C@H](Cc1ccc2ccccc2c1)C(=O)N[C@H](Cc1ccc(Cl)cc1)C(=O)N[C@H](Cc1cccnc1)C(=O)N[C@@H](CO)C(=O)N(C)[C@@H](Cc1ccc(O)cc1)C(=O)N[C@H](CCCCNC(=O)c1cccnc1)C(=O)N[C@@H](CC(C)C)C(=O)N[C@@H](CCCCNC(C)C)C(=O)N1CCC[C@H]1C(=O)N[C@H](C)C(N)=O (Ac-[d2Nal][dPhe(4-Cl)][d3Pal]S[NMeY][dK](Nicotinoyl)L[Lys(iPr)]P[dA]-NH2) [listing 2 of 2 here]	0.00589
0.0617	1100 (≈ 691 µM)	–	CC(=O)N[C@H](Cc1ccc2ccccc2c1)C(=O)N[C@H](Cc1ccc(Cl)cc1)C(=O)N[C@H](Cc1cccnc1)C(=O)N[C@@H](CO)C(=O)N[C@@H](CCCCNC(=O)c1cccnc1)C(=O)N[C@H](CCCCNC(=O)c1cccnc1)C(=O)N[C@@H](CC(C)C)C(=O)N[C@@H](CCCCNC(C)C)C(=O)N1CCC[C@H]1C(=O)N[C@H](C)C(N)=O (Ac-[d2Nal][dPhe(4-Cl)][d3Pal]SK(Nicotinoyl)[dK](Nicotinoyl)L[Lys(iPr)]P[dA]-NH2) [listing 2 of 2 here]	0.0234
